tested on: E. coli BW25113 ΔtolC growth inhibition, OD615; test: growth inhibitors of E. coli tolC mutant, dose response, strain BW25113 ΔtolC::kan (AID 617);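 also: growth read after 20 h at 37 °C with compound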
Outline: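 Test system: E. coli BW25113 ΔtolC::kan bacteria | Amount: 1:1000 diluted subculture inoculum | Medium: LB plus kanamycin | Timing: 20 h exposure at 37 °C | Signal: Absorbance at 615 nm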

Row | SMILES | IC50 [µM]
1 | Cc1cc(C(=O)CSc2nc3ccccc3o2)c(C)n1C1CC1 | 7.02
2 | O=C(CSc1nnnn1C1CCCCC1)Nc1cccc(NC(=O)c2ccco2)c1 | 15.5
3 | CC(C)(C)c1ccc(C(=O)CCCSC2=C(C#N)C(c3ccco3)C3=C(CCCC3=O)N2)cc1 (stereo unspecified) | 1.77
4 | CCOC(=O)N1CCc2c(sc(NC(=O)c3ccc(Cl)s3)c2C(N)=O)C1 | 5.13
5 | Cc1cccc(N2CCN(C(=O)c3cn(C)c(=O)c4c3c3ccccc3n4C)CC2)c1C | 16
6 | O=C(Nc1cccc(S(=O)(=O)c2cccc(NC(=O)C3CC3)c2)c1)C1CC1 | 5.25
7 | CCOC(=O)N1CCN(S(=O)(=O)c2ccc(OCC)c3ccccc23)CC1 | 14.2
8 | Cc1ccc(C)n1-n1cnc2sc(-c3ccccc3)cc2c1=O | 7.12
9 | COC(=O)c1ccc(NC(=O)CN2CCN(c3cccc(Cl)c3)CC2)cc1 | 21.7
10 | CCc1ccccc1N(CC)C(=O)CCc1nc(-c2ccc(C)cc2)no1 | 11.2
11 | Cc1cc(C2N=C(N)Nc3nc4ccccc4n32)c(C)n1-c1ccccc1Cl (stereo unspecified) | 6.74
12 | COc1ccc(CCNC(=O)c2cc3sc(Cl)cc3n2C)cc1OC | 30.8
13 | CCn1cc(C(=O)OC(C)C(=O)Nc2c(C)n(C)n(-c3ccccc3)c2=O)c(=O)c2ccc(C)nc21 (stereo unspecified) | 12.7
14 | O=S(=O)(Nc1cc(Cl)ccc1N1CCCCC1)c1cccs1 | 12.5
15 | c1csc(-c2nc3nc4ccccc4nc3n2Cc2ccc3c(c2)OCO3)c1 | 9.62
16 | COc1c(C)cc(Br)cc1C(=O)Nc1cccc(NC(=O)c2ccco2)c1 | 7.48
17 | O=C1CN(C(=O)c2ccc(Br)o2)C(c2ccccc2)c2cc(Cl)ccc2N1 (stereo unspecified) | 15.6
18 | CCCC(=O)c1ccc(N2CCCCCC2)c(F)c1 | 95.6
19 | CCOC(=O)c1cn(CC)c2cc(N3CCCCC3)c(F)cc2c1=O | 3.42
20 | CCOC(=O)c1cnc(-n2nc(C)cc2C)nc1NC1CCCCC1 | 0.54
21 | CCn1c(CNc2cccc(Cl)c2)nnc1SCC(=O)OC1CCCCC1 | 17.8
22 | COC(=O)c1ccccc1NC(=O)N1c2ccccc2CC1C (stereo unspecified) | 14.1
23 | O=C(Nc1nnc(C2CC2)s1)c1cc(-c2ccccc2)nn1-c1ccccc1 | 6.41

Row | SMILES | IC50 [µM]
24 | CCn1c(N2CCN(C(=O)C34CC5CC(CC(C5)C3)C4)CC2)nc2ccccc21 | 17.2
25 | Cn1nc(-c2ccc(N3CCOCC3)c(NC(=O)COc3ccccc3)c2)c2ccccc2c1=O | 8.7
26 | O=C(CSc1nnnn1C1CCCCC1)Nc1nc2c(s1)CCCC2 | 10.2
27 | CCCn1c(SCC(=O)Nc2ccccc2N2CCCCC2)nc2c1c(=O)n(C)c(=O)n2C | 11.7
28 | COc1ccc(-c2csc(NCc3ccco3)n2)cc1C | 23.2
29 | CCn1c(C(=O)NCCCc2ccccc2)cc2sccc21 | 8.52
30 | COc1cccc(-c2cc(C(=O)N3CCc4ccccc4C3)no2)c1 | 8.69
31 | O=C(CSc1nc2ccccc2o1)Nc1ccccc1N1CCCCCC1 | 11.7
32 | Cc1noc(NS(=O)(=O)c2ccc(NC(=O)COc3ccc(Cl)cc3Cl)cc2)c1C | 9.41
33 | Cc1ccc(S(=O)(=O)Nc2cccc3ncccc23)s1 | 1.65
34 | COc1ccc(CN(C(=O)CN2C(=O)COc3ccccc32)C2CCCC2)c(OC)c1 | 19.1
35 | COc1ccc(Cn2c(=O)sc3ccccc32)cc1 | 61.7
36 | N#CC1=C(SCC(=O)NC23CC4CC(CC(C4)C2)C3)NC(=O)C(C#N)C12CCCCC2 (stereo unspecified) | 4.11
37 | O=c1c2cc3ccccc3n2cnn1Cc1ccccc1F | 17.2
38 | CS(=O)(=O)N(Cc1nc2sc3c(c2c(=O)[nH]1)CCCC3)C1CCCCC1 | 8.1
39 | O=C(OC1CCCCC1)c1ccc(NC(=O)c2ccco2)cc1 | 6.09
40 | CC(C)(C)c1cc(C(F)(F)F)nc(SCCCNC(=O)c2ccco2)n1 | 6.37
41 | Cn1c(=O)c2c(SCc3cccnc3)nc(CC(C)(C)C)nc2n(C)c1=O | 8.18
42 | CCOc1ccc2nc(NC(=O)CN3CCC(n4nnc5cc(F)ccc54)CC3)sc2c1 | 15.4
43 | CC(C)(C)n1c(O)c(C=Nc2ccc3c(c2)CCC3)c(=O)[nH]c1=O | 12.8
44 | CCOC(=O)c1cnc(-n2nc(C)cc2C)nc1N(CC)CC | 12.3
45 | Cc1nc2c(C(=O)NCCC3=CCCCC3)c[nH]n2c(=O)c1Cl | 8.36
46 | Clc1ccc(OCCN2CCN(c3ncnc4sccc34)CC2)cc1 | 16.1

Row | SMILES | IC50 [µM]
47 | O=C(CC(=O)c1cc(Cl)ccc1O)c1ccccc1 | 8.34
48 | Cc1ccc(CN2CCSc3ccc(C(=O)N4CCN(c5ncccn5)CC4)cc32)cc1 | 17
49 | C(=C\c1ccccc1)/CN1CCN(c2ncnc3c2oc2ccccc23)CC1 | 10.2
50 | COc1cc2c3c(c1)C1(C(=O)N3C(C)(C)C=C2C)C(C#N)=C(N)Oc2cc(O)ccc21 (stereo unspecified) | 6.64
51 | COc1cc(-c2nnc(SCc3ccccc3Cl)o2)cc(OC)c1OC | 10.2
52 | O=C(Nc1ccc(Cl)cc1)N(Cc1cccs1)Cc1cccs1 | 10.7
53 | COC(=O)C1=C(C)N(C)C(C)=C(C(=O)OC)C1c1ccc(F)c(Br)c1 | 20
54 | COc1cc(S(=O)(=O)N2CCC(O)(c3cccc(C(F)(F)F)c3)CC2)ccc1-n1cnnn1 | 11.1
55 | CCCCc1c(C)nn(-c2nnc3c4ccccc4n(CC)c3n2)c1C | 1.77
56 | COC(=O)c1ccc(/C(O)=C(\C#N)c2nc3ccccc3s2)cc1 | 2.51
57 | CCn1c(=O)c(C(=O)Nn2c(C)nc3ccccc3c2=O)c(O)c2ccccc21 | 3.26
58 | CCCCOC(=O)Nc1cc(C(=O)OC)ccc1C(=O)OC | 26.8
59 | COC(=O)c1cc(CSc2nc3ccc(C)cc3[nH]2)oc1C | 13.8
60 | CC1CCCCN1S(=O)(=O)c1ccc(C(=O)Nc2nnc(-c3cccs3)o2)cc1 (stereo unspecified) | 0.24
61 | O=C(NC1CCCCC1)c1nc2c(nnn2Cc2ccccc2Cl)c(=O)[nH]1 | 6.11
62 | c1ccc(-c2csc(N3CCN(c4ccccn4)CC3)n2)cc1 | 8.99
63 | COc1cc2ccccc2cc1C(=O)Nc1ccc(S(=O)(=O)Nc2cc(C)on2)cc1 | 10.7
64 | CC(C)(C)OC(=O)N1CCC[C@H]1c1nnc(SCc2ccc(Cl)cc2Cl)o1 | 11
65 | CCCN(CCC)S(=O)(=O)c1ccc(C(=O)Nc2nnc(-c3cccc(OC)c3)o2)cc1 | 0.26
66 | COc1ccc(Nc2nc(N3CCCC3)c3ccccc3n2)cc1 | 18.3
67 | O=C(Nc1ccc(Cl)cc1)N1CCC(c2nc(-c3cccs3)no2)CC1 | 6.4
68 | O=C(Nc1ccc(C(F)(F)F)cc1)C1CCCN1S(=O)(=O)c1cccc2cccnc12 (stereo unspecified) | 22.6
69 | N/C(=N/O)c1nc(N2CCCC2)nc(N(c2ccccc2)c2ccccc2)n1 | 10.9

Row | SMILES | IC50 [µM]
70 | C=CCOC(=O)C(C#N)c1nc2ccccc2nc1N1CCN(Cc2ccccc2)CC1 (stereo unspecified) | 17.2
71 | Cc1onc(-c2ccccc2)c1C(=O)OCC(=O)c1ccccc1 | 24.2
72 | COc1ccc(CN(C(=O)CN2C(=O)C(C)Oc3ccccc32)C2CCCC2)c(OC)c1 (stereo unspecified) | 28.1
73 | COc1ccc(-c2[nH]ncc2-c2ccc(Cl)cc2)c(O)c1 | 4.52
74 | Cc1cc(C)c(C#N)c(N2CCN(CCOc3ccc(Cl)cc3)CC2)n1 | 10.4
75 | O=C1OC(c2ccc(O)cc2)(c2ccc(O)cc2)c2ccccc21 | 4.01
76 | Cc1cccc(OCCCCc2c(C)n[nH]c2C)c1C | 1.56
77 | CC1(C)CC(=O)C=C(NCCN2CCN(C(=O)Nc3ccc(Cl)c(Cl)c3)CC2)C1 | 20.3
78 | COC(=O)c1sccc1NC(=O)c1ccc(Cl)s1 | 4.02
79 | Cc1csc(NC(=O)c2cccc(Cn3nc(C)c(Br)c3C)c2)n1 | 10.3
80 | CCN1C(=O)CSC1=NC1C2CC3CC(C2)CC1C3 (stereo unspecified) | 33.5
81 | Cc1cc(-c2ccco2)c(C#N)c2nc3ccccc3n12 | 9.09
82 | CCOC(=O)c1cccc(NC(=O)Nc2cc(OC)ccc2OC)c1 | 20.5
83 | COC(=O)c1cccc(-n2nnnc2SCC(=O)Nc2nc3c(s2)CCCC3)c1 | 15.8
84 | O=C(NCc1ccco1)c1sc(=S)n2c1[nH]c(=O)c1ccccc12 | 1.26
85 | N#CC1=C(N)NC(SCc2ccccc2)=C(C#N)C12CCCCC2 | 2.12
86 | Cc1c(C(=O)N2CCCCC2)oc2ccc(S(=O)(=O)N3CC(C)CC(C)C3)cc12 (stereo unspecified) | 9.13
87 | Fc1ccc(CNc2nc(-c3ccco3)cc(C(F)(F)F)n2)cc1 | 13.9
88 | Clc1ccc(OCc2nc(-c3ccccn3)n[nH]2)cc1 | 15.4
89 | CCC(Oc1ccccc1)C(=O)Nc1ccc(-c2nnc(-c3ccco3)o2)cc1 (stereo unspecified) | 18.2
90 | CCOc1ccc(-c2nc(C#N)c(N3CCCCCC3)o2)cc1 | 12.7
91 | Cc1ccc2cc(CN(Cc3ccccc3)Cc3nnnn3C3CCCC3)c(=O)[nH]c2c1 | 11.6
92 | COc1ccc(/C(O)=C2\C(=O)C(=O)N(CC3CCCO3)C2c2cc(OC)ccc2OC)cc1 (stereo unspecified) | 11.8

Row | SMILES | IC50 [µM]
93 | CN(C)c1nc(SCCOC(=O)Nc2ccccc2)nc(N(C)C)n1 | 12
94 | c1ccc(CC2CCN(c3nnnn3-c3ccccc3)CC2)cc1 | 9.95
95 | C=CCN(CC=C)S(=O)(=O)c1ccc2nc(NC(=O)C(C)C)sc2c1 | 6.66
96 | Cc1ccc(C(=O)N2CCN(c3cccc(Cl)c3)CC2)cc1C | 10.4
97 | O=C(CN(Cc1ccc2c(c1)OCO2)C(=O)CSc1nc2ccccc2o1)NC1CCCCC1 | 6.11
98 | CC(C)Cn1c(=O)c(C(=O)Nc2cnccn2)c(O)c2ccccc21 | 14
99 | COc1ccc(NC(=O)N(C2CCCCC2)C(C)c2ccco2)c(OC)c1 (stereo unspecified) | 15
100 | COc1cccc(-c2nnc(NC(=O)c3ccc(S(=O)(=O)N(CC(C)C)CC(C)C)cc3)o2)c1 | 0.91
101 | COc1ccc(NS(=O)(=O)c2ccc3oc(Nc4ccc5c(c4)OCCO5)nc3c2)cc1 | 7.68
102 | Cc1[nH]c2ccccc2c1NC(=O)CN1CCN(c2cccc(C(F)(F)F)c2)CC1 | 12.5
103 | COc1ccc(OC)c(Nc2nc(-c3cccs3)cs2)c1 | 28.2
104 | CCCCOC(=O)CSc1nnc(-c2ccc(Cl)cc2Cl)o1 | 19.4
105 | COc1cc(Cc2cnc(N)nc2N)cc(OC)c1OC | 0.34
106 | c1ccc(-c2ccccc2-c2nc(-c3cccnc3)no2)cc1 | 13.9
107 | CCCCN(C)S(=O)(=O)c1ccc(C(=O)Nc2nnc(CSC)o2)cc1 | 0.86
108 | CCCc1nc(SC2CCCC2)c2c(=O)n(C)c(=O)n(C)c2n1 | 13.6
109 | CCOc1ccccc1NC(=O)c1cc(CC(C)C)oc1C | 21.8
110 | CC(C)OCCCNc1ncnc2c1[nH]c1ccccc12 | 5.88
111 | Fc1ccc(C(c2ccc(F)cc2)N2CCN(C/C=C/c3ccccc3)CC2)cc1 | 9.08
